Results published in ChEMBL document CHEMBL1275348, “Design, synthesis, and evaluation of duocarmycin O-amino phenol prodrugs subject to tunable reductive activation” (J Med Chem, 2010).
Active and inactive are the calls of the source. No cut-off for these calls is given here.

Columns and labels:
[1] = Chemical stability of the compound in phosphate buffer of pH 7 assessed as half life; type: physicochemical
How it was run: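 The compound was held in pH 7.0 phosphate buffer for up to 72 h. Cleavage was followed as release of CBI-indole2, and the half-life was estimated from this.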

L1210 [2] = assay: Cytotoxicity against mouse L1210 cells; type: functional, cell-based
L1210 [3] = assay: Antitumor activity against mouse L1210 cells xenografted in DBA/2J mouse assessed as mean survival period at 100 mg/kg, ip administered 3 times on day 1, 5 and 9 postimplantation; type: functional; conditions: route intraperitoneal
How it was run: (§1)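 Syngeneic L1210 leukemia cells (1 × 10^6) were injected i.p. into DBA/2J mice on day 0. Ten mice were randomly assigned per treatment or vehicle group. Compounds were formulated in 30% DMSO plus 0.7% glucose solution and injected i.p. on days 1, 5 and 9. Animals were monitored daily and weighed three times weekly, with the study running 120 days.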

L1210 [4] = assay: Antitumor activity against mouse L1210 cells xenografted in DBA/2J mouse assessed as mean survival period at 10 mg/kg, ip administered 3 times on day 1, 5 and 9 postimplantation; type: functional; conditions: route intraperitoneal; how it was run: as §1
L1210 [5] = assay: Antitumor activity against mouse L1210 cells xenografted in DBA/2J mouse assessed as mean survival period at 60 mg/kg, ip administered 3 times on day 1, 5 and 9 postimplantation; type: functional; conditions: route intraperitoneal; how it was run: as §1
L1210 [6] = assay: Antitumor activity against mouse L1210 cells xenografted in DBA/2J mouse at 60 ug/kg, ip administered 3 times on day 1, 5 and 9 postimplantation relative to control; conditions: route intraperitoneal
L1210 [7] = assay: Antitumor activity against mouse L1210 cells xenografted in DBA/2J mouse assessed as mean survival period at 30 mg/kg, ip administered 3 times on day 1, 5 and 9 postimplantation; type: functional; conditions: route intraperitoneal; how it was run: as §1
L1210 [8] = assay: Antitumor activity against mouse L1210 cells xenografted in DBA/2J mouse at 10 mg/kg, ip administered 3 times on day 1, 5 and 9 postimplantation relative to control; type: functional; conditions: route intraperitoneal
How it was run: (§2)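 DBA/2J mice received syngeneic L1210 cells (1 × 10^6) i.p. on day 0. Groups of ten mice were randomised to drug or vehicle. Dosing was i.p. on days 1, 5 and 9 in 30% DMSO plus 0.7% glucose solution. Animals were checked daily and weighed three times per week. The study ran 120 days, with survival compared against untreated controls.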

L1210 [9] = assay: Antitumor activity against mouse L1210 cells xenografted in DBA/2J mouse at 30 mg/kg, ip administered 3 times on day 1, 5 and 9 postimplantation relative to control; type: functional; conditions: route intraperitoneal; how it was run: as §2
L1210 [10] = assay: Antitumor activity against mouse L1210 cells xenografted in DBA/2J mouse at 100 ug/kg, ip administered 3 times on day 1, 5 and 9 postimplantation relative to control; conditions: route intraperitoneal
L1210 [11] = assay: Antitumor activity against mouse L1210 cells xenografted in DBA/2J mouse at 50 mg/kg, ip administered 3 times on day 1, 5 and 9 postimplantation relative to control; type: functional; conditions: route intraperitoneal; how it was run: as §1
L1210 [12] = assay: Antitumor activity against mouse L1210 cells xenografted in DBA/2J mouse assessed as mean survival period at 500 mg/kg, ip administered 3 times on day 1, 5 and 9 postimplantation; type: functional; conditions: route intraperitoneal; how it was run: as §1
L1210 [13] = assay: Antitumor activity against mouse L1210 cells xenografted in DBA/2J mouse assessed as survival at 50 mg/kg, ip administered 3 times on day 1, 5 and 9 postimplantation; type: functional, organism-based; how it was run: as §1
L1210 [14] = assay: Antitumor activity against mouse L1210 cells xenografted in DBA/2J mouse at 500 mg/kg, ip administered 3 times on day 1, 5 and 9 postimplantation relative to control; type: functional; conditions: route intraperitoneal; how it was run: as §1
L1210 [15] = assay: Antitumor activity against mouse L1210 cells xenografted in DBA/2J mouse assessed as mean survival period at 50 mg/kg, ip administered 3 times on day 1, 5 and 9 postimplantation; type: functional; conditions: route intraperitoneal; how it was run: as §1
L1210 [16] = assay: Antitumor activity against mouse L1210 cells xenografted in DBA/2J mouse assessed as survival at 100 mg/kg, ip administered 3 times on day 1, 5 and 9 postimplantation; type: functional, organism-based; how it was run: as §1
L1210 [17] = assay: Antitumor activity against mouse L1210 cells xenografted in DBA/2J mouse at 250 mg/kg, ip administered 3 times on day 1, 5 and 9 postimplantation relative to control; type: functional; conditions: route intraperitoneal; how it was run: as §1
L1210 [18] = assay: Antitumor activity against mouse L1210 cells xenografted in DBA/2J mouse assessed as mean survival period at 250 mg/kg, ip administered 3 times on day 1, 5 and 9 postimplantation; type: functional; conditions: route intraperitoneal; how it was run: as §1
L1210 [19] = assay: Antitumor activity against mouse L1210 cells xenografted in DBA/2J mouse assessed as survival at 60 mg/kg, ip administered 3 times on day 1, 5 and 9 postimplantation; type: functional, organism-based; how it was run: as §1
L1210 [20] = assay: Antitumor activity against mouse L1210 cells xenografted in DBA/2J mouse at 200 mg/kg, ip administered 3 times on day 1, 5 and 9 postimplantation relative to control; type: functional; conditions: route intraperitoneal; how it was run: as §1
L1210 [21] = assay: Antitumor activity against mouse L1210 cells xenografted in DBA/2J mouse assessed as survival at 200 mg/kg, ip administered 3 times on day 1, 5 and 9 postimplantation; type: functional, organism-based; how it was run: as §1
L1210 [22] = assay: Antitumor activity against mouse L1210 cells xenografted in DBA/2J mouse assessed as survival at 30 mg/kg, ip administered 3 times on day 1, 5 and 9 postimplantation; type: functional, organism-based; how it was run: as §1
L1210 [23] = assay: Antitumor activity against mouse L1210 cells xenografted in DBA/2J mouse assessed as mean survival period at 200 mg/kg, ip administered 3 times on day 1, 5 and 9 postimplantation; type: functional; conditions: route intraperitoneal; how it was run: as §1
L1210 [24] = assay: Antitumor activity against mouse L1210 cells xenografted in DBA/2J mouse assessed as survival at 10 mg/kg, ip administered 3 times on day 1, 5 and 9 postimplantation; type: functional, organism-based; how it was run: as §1

In the case of `CC(C)(C)C(=O)NOc1cc2c(c3ccccc13)[C@H](CCl)CN2C(=O)c1cc2cc(NC(=O)c3cc4ccccc4[nH]3)ccc2[nH]1`, the half-life [1] is reported as 6 h and the IC50 (L1210 [2]) is reported as 0.08 nM.
Work on `CC(C)(C)C(=O)NOc1cc2c(c3ccccc13)[C@@H](CCl)CN2C(=O)c1cc2cc(NC(=O)c3cc4ccccc4[nH]3)ccc2[nH]1` yielded an IC50 (L1210 [2]) of 3.5 nM.
For `CC(C)(C)OC(=O)NOc1cc2c(c3ccccc13)[C@@H](CCl)CN2C(=O)c1cc2cc(NC(=O)c3cc4ccccc4[nH]3)ccc2[nH]1`, the IC50 (L1210 [2]) was 4 nM.
With `O=C(Nc1ccc2[nH]c(C(=O)N3C[C@@H](CCl)c4c3cc(O)c3ccccc43)cc2c1)c1cc2ccccc2[nH]1` [SECO-CBI-INDOLE] the Time (L1210 [3]) was 73 days, the Time (L1210 [4]) was 42 days and the Time (L1210 [5]) was 78 days. The T/C (L1210 [6]) was 352%, the Time (L1210 [7]) was 51 days and the T/C (L1210 [8]) was 192%. It also gave a T/C (L1210 [9]) of 230%, an IC50 (L1210 [2]) of 0.03 nM and a T/C (L1210 [10]) of 333%.
With `O=C(Nc1ccc2[nH]c(C(=O)N3C[C@H](CCl)c4c3cc(O)c3ccccc43)cc2c1)c1cc2ccccc2[nH]1` the IC50 (L1210 [2]) was 0.9 nM.
Compound `COC(=O)NOc1cc2c(c3ccccc13)[C@@H](CCl)CN2C(=O)c1cc2cc(NC(=O)c3cc4ccccc4[nH]3)ccc2[nH]1` has an IC50 (L1210 [2]) of 9 nM.
With `COc1c(O)c2c(c3cc(C(=O)N4CCc5c4c(O)c(OC)c4[nH]c(C(=O)N6C[C@H]7C[C@@]78C6=CC(=O)c6[nH]cc(C)c68)cc54)[nH]c13)CCN2C(N)=O` [(+)-CC-1065] the IC50 (L1210 [2]) was 0.02 nM.
Compound `NC(=O)NOc1cc2c(c3ccccc13)[C@H](CCl)CN2C(=O)c1cc2cc(NC(=O)c3cc4ccccc4[nH]3)ccc2[nH]1` has a Time (L1210 [3]) of 33 days, a T/C (L1210 [11]) of 133% and a Time (L1210 [12]) of 71 days. For the same compound, the Activity (L1210 [13]) was “inactive”, the T/C (L1210 [14]) was 323% and the IC50 (L1210 [2]) was 1.1 nM. The Time (L1210 [15]) was 29 days, the Activity (L1210 [16]) was “inactive” and the T/C (L1210 [17]) was 177%. The Time (L1210 [18]) was 39 days and the T/C (L1210 [10]) was 152%.
In the case of `COC(=O)NOc1cc2c(c3ccccc13)[C@H](CCl)CN2C(=O)c1cc2cc(NC(=O)c3cc4ccccc4[nH]3)ccc2[nH]1`, the Time (L1210 [3]) is reported as 27 days, the Time (L1210 [4]) is reported as 24 days and the Activity (L1210 [19]) is reported as “inactive”. The T/C (L1210 [20]) was 145%, the Time (L1210 [5]) was 28 days and the Activity (L1210 [21]) was “inactive”. It also gave a T/C (L1210 [6]) of 126%, a Time (L1210 [7]) of 29 days and a T/C (L1210 [8]) of 110%. The T/C (L1210 [9]) was 133%, the IC50 (L1210 [2]) was 0.5 nM and the Activity (L1210 [16]) was “inactive”. For the same compound, the Activity (L1210 [22]) was “inactive”, the Time (L1210 [23]) was 32 days and the Activity (L1210 [24]) was “inactive”. It also gave a T/C (L1210 [10]) of 122%.
With `CN(Oc1cc2c(c3ccccc13)[C@@H](CCl)CN2C(=O)c1cc2cc(NC(=O)c3cc4ccccc4[nH]3)ccc2[nH]1)C(=O)OC(C)(C)C` the IC50 (L1210 [2]) was 30 nM.
In the case of `CN(Oc1cc2c(c3ccccc13)[C@H](CCl)CN2C(=O)c1cc2cc(NC(=O)c3cc4ccccc4[nH]3)ccc2[nH]1)C(=O)OC(C)(C)C`, the IC50 (L1210 [2]) is reported as 0.9 nM.
In the case of `CC(C)(C)OC(=O)NOc1cc2c(c3ccccc13)[C@H](CCl)CN2C(=O)c1cc2cc(NC(=O)c3cc4ccccc4[nH]3)ccc2[nH]1`, the Time (L1210 [3]) is reported as 86 days, the Time (L1210 [4]) is reported as 50 days and the Time (L1210 [5]) is reported as 69 days. The T/C (L1210 [6]) was 315%, the Time (L1210 [7]) was 58 days and the T/C (L1210 [8]) was 225%. For the same compound, the T/C (L1210 [9]) was 265%, the IC50 (L1210 [2]) was 0.1 nM and the T/C (L1210 [10]) was 389%.
For `NC(=O)NOc1cc2c(c3ccccc13)[C@@H](CCl)CN2C(=O)c1cc2cc(NC(=O)c3cc4ccccc4[nH]3)ccc2[nH]1`, the IC50 (L1210 [2]) was 30 nM.
